Some of the results follow. The source made the active and inactive calls. Rule as the data show it: active = activation above about 33%; inactive = the rest.

The test in a line: activators of apoptotic CHOP UPR arm, confirmation, cell-based, CHO-CHOP luciferase reporter, single concentration (AID 463112).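 Also: 0% = DMSO wells and 100% = tunicamycin 10 µg/mL wells.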 Conditions: CHO-CHOP cells, CHOP-luciferase reporter luminescence; at 10 µM; stronger effect = higher value; percent of tunicamycin response, DMSO as zero. A digest of the protocol:
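Signal: Steady-Glo luciferase luminescence; Test system: CHO-CHOP luciferase reporter cell line; Control set: tunicamycin (high) and DMSO (low) controls; Compound: one concentration, 10 µM, in 0.5% DMSO; Schedule: 6 h compound exposure at 37 °C after overnight seeding.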
Regarding `COc1ccc2c(c1OC)C(=O)OC2Nc1nc(-c2ccccc2)cs1` (stereo unspecified), the activation was 29.9% (inactive). In the case of `CCc1nn(-c2cc(Oc3cccc4ccccc34)nc(-c3ccccc3)n2)c(N)c1C#N`, the activation is 40.1% (active). Take `O=C(CN1CCN(S(=O)(=O)c2cc(Cl)ccc2Cl)CC1)c1ccc(O)c(O)c1`: the activation is 21.2% (inactive). The same measure for `Cc1cc(N/N=C\c2ccc(Br)cc2)nc(-n2nc(C)cc2C)n1`: 12.3% (inactive).

For the compound `COc1cc(/C=C2/C(=O)ON=C2C)ccc1OCc1ccccc1F`, the activation is 3.58% (inactive). As to `C=CS(=O)c1sc(Cl)c(N2CCOCC2)c1[N+](=O)[O-]` (stereo unspecified), the activation was -10.6% (inactive). On to `CCCOC1CCCN(Cc2cn(C)nc2-c2ccccc2F)C1` (stereo unspecified), for which the activation is -0.8% (inactive). `O=C(CSc1cccc2cccnc12)N/N=C/c1cccnc1`: the activation is 265% (active). With `CC(=O)/C(=N\Nc1ccc(Cl)cc1Cl)Sc1cccc2cccnc12`, the activation is 184% (active). For `CCOC(=O)/C=c1\s/c(=C\c2ccc(C#N)cc2)c(=O)n1CC(=O)Nc1cccc(C)c1C`, the activation is 1.05% (inactive).

In the case of `COc1ccc(-c2cc(C(F)(F)F)nc(S(C)(=O)=O)n2)cc1OC`, the activation is 210% (active). Consider `OCCNc1nc(Nc2ccc(Cl)c(Cl)c2)nc2ccccc12`, for which the activation was 41% (active).

`CCc1ccc2c(c1)C1(NN=C(c3ccccc3)S1)C(=O)N2` (stereo unspecified): the activation was 98.4% (active). `Oc1c(CN2CCN(c3ccc(F)cc3)CC2)cc(Cl)c2cccnc12`: the activation was 196% (active).

In the case of `COc1ccccc1N=Cc1c(O)c2ccccc2oc1=O`, the activation is 124% (active). For `CCCc1cc(=S)n2c([nH]c3ccccc32)c1C#N`, the activation was -0.45% (inactive).
